Entries after “also recorded” stand apart in the source; their conditions may differ.
Columns and labels:
[1] = biological target: recombinant TDP1 (Homo sapiens, UniProt Q9NUW8); test: Recombinant TDP1 assay; type: biochemical; conditions: highest concentration tested 111 μM
How it was run: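 Test compound was run as six or eight three-fold dilutions from 111 μM down to 0.46 μM or 0.051 μM against recombinant TDP1. Reactions were stopped with 1 volume of gel loading buffer (99.5% formamide, 5 mM EDTA, xylene cyanol, bromophenol blue) and resolved by 16% denaturing PAGE. Dried gels were phosphorimaged and quantified by densitometry.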

[2] = biological target: T1, TOP1 (Homo sapiens, UniProt P11387); test: TOP1-mediated relaxation assay; type: biochemical; conditions: 25 μM concentration
T1 sequence (P11387 1-765): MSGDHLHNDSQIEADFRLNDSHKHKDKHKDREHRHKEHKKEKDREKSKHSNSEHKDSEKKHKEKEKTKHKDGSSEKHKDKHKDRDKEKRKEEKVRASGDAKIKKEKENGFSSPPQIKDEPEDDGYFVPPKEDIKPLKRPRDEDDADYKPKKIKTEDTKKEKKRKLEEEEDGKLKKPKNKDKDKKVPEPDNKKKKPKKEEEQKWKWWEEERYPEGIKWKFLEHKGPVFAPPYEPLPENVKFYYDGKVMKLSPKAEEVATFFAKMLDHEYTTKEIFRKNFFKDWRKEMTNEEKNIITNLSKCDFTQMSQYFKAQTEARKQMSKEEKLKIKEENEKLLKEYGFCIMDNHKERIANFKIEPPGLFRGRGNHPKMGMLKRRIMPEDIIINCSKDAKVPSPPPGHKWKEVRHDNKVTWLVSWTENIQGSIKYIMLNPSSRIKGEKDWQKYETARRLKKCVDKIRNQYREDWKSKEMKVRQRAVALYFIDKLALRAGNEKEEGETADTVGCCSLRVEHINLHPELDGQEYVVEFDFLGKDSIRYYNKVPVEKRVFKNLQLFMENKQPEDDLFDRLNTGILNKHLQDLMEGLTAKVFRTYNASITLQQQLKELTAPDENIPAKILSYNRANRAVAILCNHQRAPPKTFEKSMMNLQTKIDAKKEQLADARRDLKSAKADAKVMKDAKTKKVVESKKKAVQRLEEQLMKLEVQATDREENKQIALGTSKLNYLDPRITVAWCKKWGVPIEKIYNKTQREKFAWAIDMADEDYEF

[3] = system: TOP2; test: TOP2-mediated relaxation assay; type: biochemical; conditions: 25 μM concentration
[4] = biological target: T2, recombinant human TDP2 (Homo sapiens, UniProt O95551); test: Recombinant TDP2 assay; type: biochemical; conditions: inactive, i.e. IC50 >111 μM
T2 sequence (O95551 1-362): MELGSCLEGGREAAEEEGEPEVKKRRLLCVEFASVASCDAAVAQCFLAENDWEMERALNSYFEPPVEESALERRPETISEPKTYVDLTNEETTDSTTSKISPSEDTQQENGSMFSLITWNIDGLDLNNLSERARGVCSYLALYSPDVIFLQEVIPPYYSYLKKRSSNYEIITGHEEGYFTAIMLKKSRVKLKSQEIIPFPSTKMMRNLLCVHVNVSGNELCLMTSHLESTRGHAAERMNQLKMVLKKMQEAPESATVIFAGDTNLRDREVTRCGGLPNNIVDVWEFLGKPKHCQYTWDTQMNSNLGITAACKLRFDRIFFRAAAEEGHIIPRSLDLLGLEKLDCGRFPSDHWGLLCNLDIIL

[5] = biological target: T1, TOP1; test: TOP1-mediated DNA cleavage assay; type: biochemical; conditions: up to 100 μM
[6] = biological target: TOP2-DNA covalent cleavage complexes (TOP2cc) in CCRF-CEM cells (Homo sapiens, UniProt P11388); test: In vivo complex of enzyme; type: cell-based; conditions: 2 h treatment, up to 50 μM
How it was run: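 CCRF-CEM cells (60 × 10^5) exposed to test compound for 2 h, then lysed with 1% Sarkosyl. DNA was isolated, and TOP2–DNA covalent complexes were detected by Western slot blot using a mouse anti-human TOP2α antibody.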

Sequence of recombinant TDP1 (Q9NUW8 whole entry, species assumed): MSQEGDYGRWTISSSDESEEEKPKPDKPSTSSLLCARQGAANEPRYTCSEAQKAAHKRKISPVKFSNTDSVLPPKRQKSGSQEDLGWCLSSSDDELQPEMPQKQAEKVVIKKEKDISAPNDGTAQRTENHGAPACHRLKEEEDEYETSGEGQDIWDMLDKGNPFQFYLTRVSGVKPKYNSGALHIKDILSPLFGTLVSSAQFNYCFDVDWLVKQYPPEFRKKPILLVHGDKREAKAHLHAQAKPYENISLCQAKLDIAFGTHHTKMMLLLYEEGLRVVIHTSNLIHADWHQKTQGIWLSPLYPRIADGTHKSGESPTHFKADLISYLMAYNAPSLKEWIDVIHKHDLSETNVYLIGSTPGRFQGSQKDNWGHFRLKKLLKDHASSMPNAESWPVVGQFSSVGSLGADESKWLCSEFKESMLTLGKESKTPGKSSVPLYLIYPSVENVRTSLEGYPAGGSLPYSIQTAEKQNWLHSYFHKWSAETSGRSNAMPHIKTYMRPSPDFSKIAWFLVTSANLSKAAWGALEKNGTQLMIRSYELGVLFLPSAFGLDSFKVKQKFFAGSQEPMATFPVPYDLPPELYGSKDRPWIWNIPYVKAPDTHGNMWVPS
Sequence of TOP2-DNA covalent cleavage complexes (TOP2cc) in CCRF-CEM cells (P11388 whole entry, one chain of several): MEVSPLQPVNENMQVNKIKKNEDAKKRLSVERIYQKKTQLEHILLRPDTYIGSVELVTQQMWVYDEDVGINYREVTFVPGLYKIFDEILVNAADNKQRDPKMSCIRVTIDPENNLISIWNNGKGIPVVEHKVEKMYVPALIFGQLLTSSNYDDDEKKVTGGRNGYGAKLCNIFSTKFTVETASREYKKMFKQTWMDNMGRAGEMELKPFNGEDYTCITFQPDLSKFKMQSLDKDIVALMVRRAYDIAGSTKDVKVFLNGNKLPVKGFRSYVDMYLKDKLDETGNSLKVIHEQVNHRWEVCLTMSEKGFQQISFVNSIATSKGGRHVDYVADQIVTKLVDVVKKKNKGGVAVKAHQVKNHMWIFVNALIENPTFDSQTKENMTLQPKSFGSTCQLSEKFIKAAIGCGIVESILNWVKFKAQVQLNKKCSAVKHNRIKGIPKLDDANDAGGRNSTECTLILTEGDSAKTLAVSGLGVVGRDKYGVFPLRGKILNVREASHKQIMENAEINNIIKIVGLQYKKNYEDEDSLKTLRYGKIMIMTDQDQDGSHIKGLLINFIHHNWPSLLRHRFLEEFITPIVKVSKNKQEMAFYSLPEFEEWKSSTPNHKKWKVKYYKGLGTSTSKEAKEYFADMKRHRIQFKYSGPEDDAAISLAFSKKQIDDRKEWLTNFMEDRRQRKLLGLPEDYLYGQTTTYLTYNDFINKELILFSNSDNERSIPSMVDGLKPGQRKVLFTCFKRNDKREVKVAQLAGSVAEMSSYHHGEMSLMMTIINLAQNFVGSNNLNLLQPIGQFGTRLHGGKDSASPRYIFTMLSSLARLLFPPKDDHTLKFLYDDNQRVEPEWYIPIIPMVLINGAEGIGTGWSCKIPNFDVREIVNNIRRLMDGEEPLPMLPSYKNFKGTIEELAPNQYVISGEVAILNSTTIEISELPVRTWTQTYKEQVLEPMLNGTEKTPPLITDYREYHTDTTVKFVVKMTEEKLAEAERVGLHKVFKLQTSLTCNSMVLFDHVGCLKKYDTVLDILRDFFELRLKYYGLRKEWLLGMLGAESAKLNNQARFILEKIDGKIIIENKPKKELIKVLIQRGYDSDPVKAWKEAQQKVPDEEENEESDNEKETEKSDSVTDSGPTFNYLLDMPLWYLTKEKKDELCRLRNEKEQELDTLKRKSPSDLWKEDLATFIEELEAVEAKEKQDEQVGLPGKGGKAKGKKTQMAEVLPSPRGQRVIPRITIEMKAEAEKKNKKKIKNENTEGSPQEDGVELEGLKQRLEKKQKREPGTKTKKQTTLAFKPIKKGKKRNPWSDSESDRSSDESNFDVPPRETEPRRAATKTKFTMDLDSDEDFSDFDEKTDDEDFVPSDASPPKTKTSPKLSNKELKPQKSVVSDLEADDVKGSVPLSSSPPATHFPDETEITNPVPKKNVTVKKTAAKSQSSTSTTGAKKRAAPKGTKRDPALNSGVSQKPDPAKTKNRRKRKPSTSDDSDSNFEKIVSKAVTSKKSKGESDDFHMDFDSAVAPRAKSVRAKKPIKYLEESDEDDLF

| SMILES | TDP1 inhibition (in words) [1] | TOP1 relaxing activity inhibition (in words) [2] | TOP2 relaxing activity inhibition (in words) [3] | TDP2 inhibitory activity (in words) [4] | other results |
| --- | --- | --- | --- | --- | --- |
| CCOC(=O)c1c(C)oc2c1C(=O)c1ncccc1C2=O [Compound 1, Ethyl 2-methyl-4,9-dioxo-4,9-dihydrofuro[2,3-g]quinoline-3-carboxylate] | did not inhibit | did not inhibit | did not inhibit |  |  |
| Cc1oc2c(c1C(=O)Oc1ccc3ccccc3c1)C(=O)c1ncccc1C2=O [Compound 40, 2-Naphthalenyl 2-methyl-4,9-dioxo-4,9-dihydrofuro[2,3-g]quinoline-3-carboxylate] |  |  |  | inactive |  |
| Cc1oc2c(c1C(=O)Oc1ccc(C(=O)c3ccccc3)cc1)C(=O)c1ncccc1C2=O [Compound 46, 4-Benzoylphenyl 2-methyl-4,9-dioxo-4,9-dihydrofuro[2,3-g]quinoline-3-carboxylate] |  |  |  | inactive |  |
| Cc1oc2c(c1C(=O)Oc1ccc3c(c1)OCO3)C(=O)c1ncccc1C2=O [Compound 49, Benzo[d][1,3]dioxol-5-yl 2-methyl-4,9-dioxo-4,9-dihydrofuro[2,3-g]quinoline-3-carboxylate] |  |  |  | inactive |  |
| CCOC(=O)c1c(C)[nH]c2c1C(=O)c1cccnc1C2=O [Compound 70, ethyl 2-methyl-4,9-dioxo-4,9-dihydro-1H-pyrrolo[3,2-g]quinoline-3-carboxylate] |  |  |  | inactive |  |
| CCOC(=O)c1c2c(n(C)c1C)C(=O)c1ncccc1C2=O [Compound 72, ethyl 1,2-dimethyl-4,9-dioxo-4,9-dihydro-1H-pyrrolo[3,2-g]quinoline-3-carboxylate] |  |  |  | inactive |  |
| CCOC(=O)c1noc2c1C(=O)c1ncccc1C2=O [Compound 73, Ethyl 4,9-dioxo-4,9-dihydroisoxazolo[5,4-g]quinoline-3-carboxylate] | no activity | do not have inhibitory potency; also recorded: no activity | do not have inhibitory potency; also recorded: no activity |  | TOP1-mediated DNA cleavage, formation of covalent TOP1-DNA complex (in words) [5]: do not have inhibitory potency |
| CCOC(=O)c1noc2c1C(=O)c1cccnc1C2=O [Compound 74, Ethyl 4,9-dioxo-4,9-dihydroisoxazolo[4,5-g]quinoline-3-carboxylate] | no activity | do not have inhibitory potency; also recorded: no activity | do not have inhibitory potency; also recorded: no activity |  | Induction of TOP2cc formation (ICE assay, in words) [6]: unable to induce the formation of TOP2cc; TOP1-mediated DNA cleavage, formation of covalent TOP1-DNA complex (in words) [5]: do not have inhibitory potency |
| CCOC(=O)c1n[nH]c2c1C(=O)c1ncccc1C2=O [Compound 75, Ethyl 4,9-dioxo-4,9-dihydro-1H-pyrazolo[3,4-g]quinoline-3-carboxylate] |  |  |  | inactive |  |
| CCOC(=O)c1n[nH]c2c1C(=O)c1cccnc1C2=O [Compound 76, Ethyl 4,9-dioxo-4,9-dihydro-1H-pyrazolo[4,3-g]quinoline-3-carboxylate] |  |  |  | inactive |  |

From PMC5930004 (European journal of medicinal chemistry, 2018)
